A value given as a limit tells only on which side of the number the result lay.

We go through 20 compounds from ChEMBL document CHEMBL1914381, “New spirocyclic Δ²-isoxazoline derivatives related to selective agonists of α7 neuronal nicotinic acetylcholine receptors” (Eur J Med Chem, 2011).

Assay [1] has as its target Neuronal acetylcholine receptor subunit alpha-7 (Homo sapiens, UniProt P36544). Description: Agonist activity at human alpha7 nAChR expressed in rat GH4C1 cells assessed as maximal electric current amplitude at 1 mM by whole-cell patch clamp electrophysiology assay relative to acetylcholine. In kind it is functional, cell-based. As to conditions: for Activity: GH4-C1. The gist of the method:
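GH4C1 cells stably transfected with human α7 subunit; whole-cell patch clamp, holding potential −70 mV, fast gravity-driven perfusion exchanger. Compound applied at 1 mM; current amplitude normalized to that from ACh 1 mM on the same cell. n = 8–12 cells.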

In assay [2] the target is Neuronal acetylcholine receptor; alpha4/beta2 (Rattus norvegicus, UniProt P09483+P12390). Description: Displacement of [3H]epibatidine from alpha4beta2 nAChR in rat cortical membranes by beta counting relative to acetylcholine. In kind it is cell membranes, Membrane. A digest of the protocol:
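Rat cortex membranes pre-incubated with […] to block α7 sites. Then 30 min r.t. with test compound (10 pM–10 mM), then overnight at 4 °C with 0.075 nM [3H]epibatidine. Nonspecific binding with 100 nM unlabelled epibatidine. Filtered on PEI-soaked GF/C filters and washed; beta counting. Ki fitted from three competition experiments by non-linear least squares; >100 mM when no inhibition up to 100 mM.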
(Loss of bound radioactivity is the signal in a displacement assay; it reports binding, not function.)

In assay [3] the target is Neuronal acetylcholine receptor subunit alpha-7 (Rattus norvegicus, UniProt Q05941). As to the kind of experiment: Displacement of [125I]-alpha-bungarotoxin from alpha7 nAChR in rat cortical membranes by gamma counting. Format: cell membranes, Membrane. The gist of the method: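 Rat cortex membranes (two rats per experiment, homogenized and centrifuged twice at 60,000g) in Tris-HCl buffer pH 7 with protease inhibitors. Pre-incubated 30 min r.t. with test compound (10 pM–10 mM), then overnight at r.t. with 1 nM [125I]α-bungarotoxin. Nonspecific binding with […]. Filtered on polyethylenimine-soaked GF/C filters; gamma counting. Ki fitted from three competition experiments by non-linear least squares; >100 mM when no inhibition up to 100 mM.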

For assay [4], the target named is Neuronal acetylcholine receptor; alpha3/beta4 (Homo sapiens, UniProt P30926+P32297). Description: Displacement of [3H]epibatidine from alpha3beta4 nAChR expressed in human HEK293 cells by beta liquid scintillation counting. Format: cell-based. A digest of the protocol: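 HEK 293 cells transiently transfected with α3 and β4 cDNAs by JetPEI and harvested after 48 h. Compound pre-incubated 5 min, then overnight at 4 °C with 0.25 nM [3H]epibatidine in Tris-HCl pH 7 buffer with 2 mg/ml BSA. Nonspecific binding with 100 nM cold epibatidine. Cells washed seven times with ice-cold PBS; liquid scintillation counting.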
Neuronal acetylcholine receptor; alpha3/beta4, sequence (P30926 whole entry): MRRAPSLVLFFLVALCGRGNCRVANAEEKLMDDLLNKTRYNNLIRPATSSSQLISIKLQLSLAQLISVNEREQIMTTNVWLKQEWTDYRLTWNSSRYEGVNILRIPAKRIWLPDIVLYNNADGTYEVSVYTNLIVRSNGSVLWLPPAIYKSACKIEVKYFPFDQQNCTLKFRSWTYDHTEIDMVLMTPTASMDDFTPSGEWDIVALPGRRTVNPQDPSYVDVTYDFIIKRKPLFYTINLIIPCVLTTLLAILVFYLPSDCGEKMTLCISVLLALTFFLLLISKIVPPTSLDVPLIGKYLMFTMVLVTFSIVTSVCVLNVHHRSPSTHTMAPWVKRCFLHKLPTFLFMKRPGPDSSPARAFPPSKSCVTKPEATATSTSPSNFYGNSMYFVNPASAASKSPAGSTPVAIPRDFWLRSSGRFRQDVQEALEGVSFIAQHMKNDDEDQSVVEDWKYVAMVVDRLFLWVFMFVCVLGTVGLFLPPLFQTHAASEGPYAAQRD
Neuronal acetylcholine receptor; alpha3/beta4, sequence (P32297 whole entry): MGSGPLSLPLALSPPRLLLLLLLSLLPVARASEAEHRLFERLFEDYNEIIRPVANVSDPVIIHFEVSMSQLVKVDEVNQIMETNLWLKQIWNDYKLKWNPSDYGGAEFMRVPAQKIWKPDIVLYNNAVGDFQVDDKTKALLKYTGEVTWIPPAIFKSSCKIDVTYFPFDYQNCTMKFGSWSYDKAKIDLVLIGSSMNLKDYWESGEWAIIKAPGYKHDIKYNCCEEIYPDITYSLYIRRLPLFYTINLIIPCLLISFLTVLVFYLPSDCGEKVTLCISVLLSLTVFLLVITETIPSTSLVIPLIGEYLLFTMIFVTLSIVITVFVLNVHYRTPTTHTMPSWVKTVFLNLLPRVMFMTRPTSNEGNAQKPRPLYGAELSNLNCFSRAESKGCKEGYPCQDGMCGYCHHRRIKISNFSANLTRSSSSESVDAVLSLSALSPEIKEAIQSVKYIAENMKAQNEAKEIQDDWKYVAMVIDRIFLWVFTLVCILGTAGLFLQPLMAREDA

Neuronal acetylcholine receptor subunit alpha-7 (Rattus norvegicus, UniProt Q05941), sequence (Q05941 whole entry): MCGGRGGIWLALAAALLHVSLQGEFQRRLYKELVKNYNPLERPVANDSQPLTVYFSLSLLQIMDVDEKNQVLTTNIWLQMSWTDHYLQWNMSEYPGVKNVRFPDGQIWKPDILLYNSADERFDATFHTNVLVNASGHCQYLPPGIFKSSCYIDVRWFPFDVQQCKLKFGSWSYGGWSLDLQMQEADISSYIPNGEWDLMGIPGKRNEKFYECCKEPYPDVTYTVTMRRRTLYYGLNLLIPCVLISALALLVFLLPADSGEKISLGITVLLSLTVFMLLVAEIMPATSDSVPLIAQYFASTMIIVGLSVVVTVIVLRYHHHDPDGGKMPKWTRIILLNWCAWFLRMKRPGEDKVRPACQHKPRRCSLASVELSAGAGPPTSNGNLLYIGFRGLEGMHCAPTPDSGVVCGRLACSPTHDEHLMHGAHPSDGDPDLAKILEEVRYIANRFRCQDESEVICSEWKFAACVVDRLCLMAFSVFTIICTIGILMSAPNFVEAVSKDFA
Neuronal acetylcholine receptor subunit alpha-7 (Homo sapiens, UniProt P36544), sequence (P36544 whole entry, the tested form may be a part): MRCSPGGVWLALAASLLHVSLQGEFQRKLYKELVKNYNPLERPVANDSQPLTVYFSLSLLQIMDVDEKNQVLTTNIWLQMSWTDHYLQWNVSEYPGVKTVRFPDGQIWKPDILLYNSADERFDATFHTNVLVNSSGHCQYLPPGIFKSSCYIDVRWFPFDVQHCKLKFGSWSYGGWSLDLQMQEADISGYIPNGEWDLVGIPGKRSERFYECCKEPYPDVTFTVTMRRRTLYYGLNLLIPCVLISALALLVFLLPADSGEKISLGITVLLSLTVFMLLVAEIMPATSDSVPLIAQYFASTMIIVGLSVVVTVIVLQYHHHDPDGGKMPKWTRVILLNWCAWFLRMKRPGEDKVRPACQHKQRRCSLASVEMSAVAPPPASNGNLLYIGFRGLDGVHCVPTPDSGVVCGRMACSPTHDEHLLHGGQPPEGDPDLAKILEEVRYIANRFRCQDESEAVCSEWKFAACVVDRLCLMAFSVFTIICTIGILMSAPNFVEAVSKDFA
Neuronal acetylcholine receptor; alpha4/beta2, sequence (P09483 whole entry): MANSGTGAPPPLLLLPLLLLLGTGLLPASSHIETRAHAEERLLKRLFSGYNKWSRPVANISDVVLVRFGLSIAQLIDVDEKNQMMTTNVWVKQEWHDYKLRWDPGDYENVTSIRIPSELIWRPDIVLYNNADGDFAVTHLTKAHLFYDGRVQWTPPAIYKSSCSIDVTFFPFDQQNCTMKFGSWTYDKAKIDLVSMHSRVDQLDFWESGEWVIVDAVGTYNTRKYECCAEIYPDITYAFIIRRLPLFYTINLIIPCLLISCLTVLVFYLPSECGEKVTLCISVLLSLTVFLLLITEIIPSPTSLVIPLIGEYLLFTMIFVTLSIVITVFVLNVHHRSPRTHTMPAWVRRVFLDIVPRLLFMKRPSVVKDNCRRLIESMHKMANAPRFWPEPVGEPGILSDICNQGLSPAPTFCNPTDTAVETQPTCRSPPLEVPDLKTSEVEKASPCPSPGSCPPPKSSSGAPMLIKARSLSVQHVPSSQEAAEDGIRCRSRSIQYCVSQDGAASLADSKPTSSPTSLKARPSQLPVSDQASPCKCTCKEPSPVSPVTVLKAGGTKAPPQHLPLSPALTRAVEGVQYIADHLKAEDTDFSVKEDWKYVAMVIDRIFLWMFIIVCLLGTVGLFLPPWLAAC
Neuronal acetylcholine receptor; alpha4/beta2, sequence (P12390 whole entry): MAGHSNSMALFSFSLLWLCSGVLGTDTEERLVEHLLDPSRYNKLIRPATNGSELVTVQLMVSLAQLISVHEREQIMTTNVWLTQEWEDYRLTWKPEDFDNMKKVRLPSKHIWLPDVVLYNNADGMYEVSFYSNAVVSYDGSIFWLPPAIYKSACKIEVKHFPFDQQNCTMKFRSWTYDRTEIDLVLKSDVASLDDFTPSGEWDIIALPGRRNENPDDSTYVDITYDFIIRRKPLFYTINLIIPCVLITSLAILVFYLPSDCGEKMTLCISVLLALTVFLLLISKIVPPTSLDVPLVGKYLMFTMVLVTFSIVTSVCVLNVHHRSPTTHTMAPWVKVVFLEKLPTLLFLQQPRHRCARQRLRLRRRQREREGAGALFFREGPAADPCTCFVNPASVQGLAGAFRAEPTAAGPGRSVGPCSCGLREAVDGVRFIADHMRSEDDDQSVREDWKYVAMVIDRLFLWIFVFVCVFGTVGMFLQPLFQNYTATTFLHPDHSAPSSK

Consider `COC1=NOC2(CCCN(C)C2)C1` (racemic), for which, in assay [1], the Activity was 7%. In addition, the Ki in assay [2] is greater than 100 µM; in assay [3] it was 5.5 µM; in assay [4] it was 91 µM.
Take `COC1=NOC2(C1)C[N+]1(C)CCC2C1` (racemic): the Ki in assay [2] came to 20 µM; in assay [3], 2.9 µM.
Regarding `COC1=NOC2(C1)CN1CCC2C1` (racemic), the Ki worked out at 16 µM in assay [2], 0.42 µM in assay [3] and 46 µM in assay [4].
With `BrC1=NOC2(C1)CN1CCC2CC1` (racemic), the results for the Ki in assay [2] and in assay [3] were 0.64 µM and 0.0135 µM, respectively.
Consider `c1ccc(C2=NOC3(C2)CN2CCC3CC2)cc1` (racemic), for which the Ki in assay [2] worked out at 22 µM; in assay [3] it was 0.025 µM.
On to `BrC1=NOC2(C1)CN1CCC2C1` (racemic), for which the EC50 in assay [1] was found to be 84.1 µM. In assay [1], the Activity turned out to be 76%. For the same compound, the Ki in assay [2] was 5 µM; in assay [3] it was 0.23 µM; in assay [4] it was 13 µM.
Consider `BrC1=NOC2(CCCNC2)C1` (racemic), for which the Ki came to 58 µM in assay [2] and 4.3 µM in assay [3].
As for `COC1=NOC2(CCC[N+](C)(C)C2)C1` (racemic), the Ki came to 94 µM in assay [2] and 13 µM in assay [3].
The matching figures for `C[N+]12CCC(CC1)C1(CC(Br)=NO1)C2` (racemic): 32.5 µM and 0.109 µM.
The like results for `C[N+]12CCC(C1)C1(CC(Br)=NO1)C2` (racemic) were, in that order, 22 µM and 6.2 µM.
For `CN1CCCC2(CC(Br)=NO2)C1` (racemic), the inhibition constant (Ki) in assay [2] was found to be 44 µM; in assay [3] it was 6.6 µM.
The like results for `C[N+]1(C)CCCC2(CC(Br)=NO2)C1` (racemic) were, in that order, 50 µM and 3.7 µM.
`c1ccc(C2=NOC3(C2)CN2CCC3C2)cc1` (racemic): the inhibition constant (Ki) in assay [2] came to 53 µM; in assay [3] it was 3.6 µM; in assay [4] it was 16 µM.
Take `COC1=NOC2(CCCNC2)C1` (racemic): the Ki is greater than 100 µM in assay [2], 3.7 µM in assay [3] and 75 µM in assay [4].
Turning to `COC1=NOC2(C1)C[N+]1(C)CCC2CC1` (racemic), the Ki in assay [2] was 175 µM; in assay [3] it was 0.0914 µM.
With `C[N+]1(C)CCCC2(CC(c3ccccc3)=NO2)C1` (racemic), the Activity in assay [1] was found to be 26%. Also, the Ki is greater than 100 µM in assay [2], 0.7 µM in assay [3] and 6.6 µM in assay [4].
Turning to `CN1CCCC2(CC(c3ccccc3)=NO2)C1` (racemic), the Ki in assay [2] was greater than 100 µM; in assay [3] it was 30 µM.
For the compound `c1ccc(C2=NOC3(CCCNC3)C2)cc1` (racemic), the Ki is greater than 100 µM in assay [2], 4.5 µM in assay [3] and 43 µM in assay [4].
As to `C[N+]12CCC(C1)C1(CC(c3ccccc3)=NO1)C2` (racemic), the Ki in assay [2] amounted to 38 µM; in assay [3], 5.1 µM.
On to `COC1=NOC2(C1)CN1CCC2CC1` (racemic), for which the Ki is 7.9 µM in assay [2] and 0.0142 µM in assay [3].

By Ki is commonly meant a measure of affinity in units of concentration, obtained from inhibition or displacement. Low readings indicate tighter binding, high ones weaker binding. What is called EC50 is the concentration giving half of the maximal effect.
